Screening data as filed in PubChem.
TNAP act hiacc = TNAP (human) activation, high acceptor | P05186 | purified TNAP, CDP-star luminescence, 1 M DEA, 30 min; hits give high values; 0 = EDTA background, 1 = DMSO-only activity | 200,000 tested, under 10 active | activation factor at 20 µM;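 active means activation factor at least 2 at 20 µM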
Target sequence (P05186 whole entry, looked up): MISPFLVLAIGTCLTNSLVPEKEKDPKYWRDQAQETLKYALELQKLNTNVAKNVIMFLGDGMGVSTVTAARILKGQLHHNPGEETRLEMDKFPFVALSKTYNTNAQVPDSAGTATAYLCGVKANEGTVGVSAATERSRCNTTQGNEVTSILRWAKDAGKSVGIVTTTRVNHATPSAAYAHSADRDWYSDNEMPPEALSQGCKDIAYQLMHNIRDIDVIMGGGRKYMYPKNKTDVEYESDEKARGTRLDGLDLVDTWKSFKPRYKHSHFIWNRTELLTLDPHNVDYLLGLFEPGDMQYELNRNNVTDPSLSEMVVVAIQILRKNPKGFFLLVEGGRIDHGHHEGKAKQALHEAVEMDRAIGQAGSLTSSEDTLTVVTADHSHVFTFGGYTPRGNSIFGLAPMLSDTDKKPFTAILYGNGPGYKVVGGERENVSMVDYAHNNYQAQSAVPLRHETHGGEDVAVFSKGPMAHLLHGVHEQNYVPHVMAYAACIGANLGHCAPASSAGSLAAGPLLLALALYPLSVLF
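Dosing: 20 µM single point. System: human TNAP. Amount: TNAP 1/800 final. Incubation: 30 min, room temperature. Read-out: TNAP activation factor scaled between EDTA and DMSO control wells. Signal: luminescence from CDP-star hydrolysis. Medium: 1 M DEA, pH 9.8, Mg2+, Zn2+. Control set: EDTA negative control, DMSO positive control.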
bCat KO growth = beta-catenin-lacking colon tumor cell growth suppression; HCT116 beta-catenin knockout viability, CellTiter-Glo, 60 h; hits give low values; viability, % at 10 µM; hit rate 1.5% among 140,000;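 active means viability at or under a set limit, the compound median less 4 SD, cut at about 6% in these data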
PTEN del growth = PTEN-deleted cell growth suppression; hit rate 1.2% among 140,000; HCT116 PTEN-null viability, CellTiter-Glo, 60 h; hits give low values; viability, % at 10 µM;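 active means viability at or below a set limit, 4 SD under the median of all tested compounds, cut at about 3.7% in these data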;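 further: PTEN knockout HCT116 line with beta catenin targeted HCT116 as companion control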
TNAP inh hiacc = inhibitors of human TNAP at high phosphate acceptor concentration | inhibition, % at 20 µM | purified TNAP, CDP-star luminescence, 1 M DEA | AID 1135 | P05186 | hit rate 0.03% among 200,000;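 active means over 50% inhibition of tissue-nonspecific alkaline phosphatase at 20 µM in the single-dose screen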
Lmaj promast = reduces viability of Leishmania major promastigotes. resazurin fluorescence viability. inhibition, % at 10 µM. hit rate 9% among 200,000. AID 1063; in the data active means inhibition above about 50%;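 further: promastigotes grown with compound for 44 hours at 28 °C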
TNAP inh noacc = inhibitors of human TNAP without phosphate acceptor | purified TNAP, CDP-star luminescence, 30 min | inhibition, % at 20 µM | hit rate 0.26% among 200,000;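 active means tissue-nonspecific alkaline phosphatase inhibition above about 50% at 20 µM in the single-dose screen, limit read from the data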
Hits are given with their value; n = inactive; x = no result shown. Only some compounds are listed: those with a hit (about 9.6% of all), similar ones and a draw of the others.

SMILES | TNAP act hiacc | bCat KO growth | PTEN del growth | TNAP inh hiacc | Lmaj promast | TNAP inh noacc
COc1ccc([N+](=O)[O-])cc1N(CC(=O)N1CCOCC1)S(C)(=O)=O | n | x | x | n | n | n
O=C1C2C3C=CC(C4CC34)C2C(=O)N1/N=C/c1c[nH]c2ccccc12 (stereo not given) | n | x | x | n | n | n
Cc1nc(N2CCCCC2)c2c(C)c(C(=O)Nc3cccc(C(F)(F)F)c3)sc2n1 | n | x | x | n | 61.8 | n
COC(=O)N1CCN(CCc2ccccc2)CC1 | n | x | x | n | 97 | n
CNC(=S)Nc1ccc2nc(C)oc2c1 | n | x | x | n | n | n
Cc1cc(/C=C2/SC(=S)N(c3cccc(C(F)(F)F)c3)C2=O)c(C)n1-c1cccnc1 | x | x | x | x | 80 | x
CCOc1ccc2oc(C(=O)NC3CC(C)(C)NC(C)(C)C3)c(C)c2c1 | n | x | x | n | 82 | n
Cc1cc(C(=O)COC(=O)c2ccc[nH]c2=O)c(C)n1-c1ccccc1 | n | n | n | n | 70.7 | n
Cc1ccc(S(=O)(=O)CC(CN2CCCCC2)N2CCCCC2)cc1 (stereo not given) | n | x | x | n | 97 | n
CN(C)C(=S)SCC(=O)Nc1ccc(Cl)cc1Cl | n | n | n | n | n | n
Cc1ccc(SCc2ccc(C(=O)NCc3ccncc3)cc2)cc1 | n | n | n | n | n | n
COc1ccc(C(=O)C2CCCN(Cc3c(C)[nH]c4ccccc34)C2)c(OC)c1 (stereo not given) | n | x | x | n | 97 | n
CC(C)Oc1ccc(OCCCN2CCCCCC2)cc1 | n | n | n | n | 100 | n
O=C1CCC(C(=O)NCCCn2ccnc2)N1 (stereo not given) | n | n | n | n | 66 | n
Cc1cccc(C)c1OCC(O)CN(Cc1ccccc1O)C1CCCCC1 (stereo not given) | n | x | x | n | 94 | n
COCCn1c(N)c(N(Cc2ccccc2)C(=O)c2cc3ccccc3o2)c(=O)[nH]c1=O | n | x | x | n | n | n
CC(C)NC(=O)C1CCN(C2CCN(Cc3ccc4cccc(F)c4n3)CC2)CC1 | n | x | x | n | 73 | n
O=C(Nc1ccccc1)NC1(C(=O)NCc2ccco2)CCCCC1 | n | n | n | n | n | n
COc1ccc(Cl)cc1C(=O)Nc1ccc(CN2CCCCC2)cc1 | n | x | x | n | 98 | n
Cc1cc2cc3c(cc2nc1SCC(=O)Nc1nc(C)c(C)s1)OCO3 | n | n | n | n | 83 | n
COc1cccc(OCC(O)CN2CCOCC2)c1 (stereo not given) | n | n | n | n | n | n
ClC(Cl)(c1nnnn1-c1ccccc1)c1nnnn1-c1ccccc1 | n | 1.3 | 1.9 | n | n | n
Cc1ccc(C(=O)Nc2ccc(N3CCCC3)cc2)cc1 | n | x | x | n | n | n
CC(=O)Nc1cn(-c2ccccc2)nc1-c1ccccc1 | n | x | x | n | n | n
O=C1CC(N2CCN(c3ncccn3)CC2)C(=O)N1CCc1ccccc1 (stereo not given) | n | x | x | n | n | n
SMILES | TNAP act hiacc | bCat KO growth | PTEN del growth | TNAP inh hiacc | Lmaj promast | TNAP inh noacc
O=[N+]([O-])c1cc(C(F)(F)F)ccc1N1CCN(S(=O)(=O)c2ccc3ccccc3c2)CC1 | n | n | n | n | n | n
O=S(=O)(c1ccc(OCC(O)CN2CCC(Cc3ccccc3)CC2)cc1)N1CCOCC1 (stereo not given) | n | n | n | n | 99.7 | n
COc1cc(Nc2c3c(nc4ccccc24)CCCC3)cc(OC)c1OC | n | x | x | n | 66.4 | n
CCN(CC)C(=S)SCC(=O)c1ccccc1 | n | n | n | n | n | n
O=C(Cc1ccccc1)NCCc1ccc(Cl)cc1Cl | n | n | n | n | 54 | n
CC(CCc1ccccc1)NC(=O)c1ccc(C(=O)NC(C)CCc2ccccc2)cc1 (stereo not given) | n | n | n | n | n | n
COc1ccc(/C=N/NC(=O)c2ccoc2C)cc1COc1c(C)cccc1C | n | n | n | n | 100 | n
CC(C)C(NC(=O)C12CC3CC(CC(C3)C1)C2)C(=O)O (stereo not given) | n | n | n | n | 52 | n
